Experimental data reported in ChEMBL document CHEMBL4330076, “Quinazolin-2,4-dione-Based Hydroxamic Acids as Selective Histone Deacetylase-6 Inhibitors for Treatment of Non-Small Cell Lung Cancer” (J Med Chem, 2019).

Key:
[1] = system: Lewis lung carcinoma cell line; assay: Induction of apoptosis in mouse LL/2 cells assessed as necrotic cells at 4 uM after 24 hrs by Annexin V/propidium iodide staining-based flow cytometric analysis (reference value: 7.3%); format: functional
[2] = Ratio of compound AUC (0 to 24 hrs) to ACY-1215 AUC (0 to 24 hrs) in C57BL/6 mouse liver at 40 mg/kg, po administered via gavage by LC-MS/MS analysis; format: ADME, organism-based; details: in vivo
[3] = system: Lewis lung carcinoma cell line; assay: Induction of apoptosis in mouse LL/2 cells assessed as viable cells at 4 uM after 24 hrs in presence of paclitaxel by Annexin V/propidium iodide staining-based flow cytometric analysis (reference value: 82.3%); format: functional
A549 [4] = assay: Induction of apoptosis in human A549 cells assessed as late apoptotic cells at 4 uM after 24 hrs in presence of paclitaxel by Annexin V/propidium iodide staining-based flow cytometric analysis (reference value: 1.6%); format: functional
[5] = system: Lewis lung carcinoma cell line; assay: Cytotoxicity against mouse LL/2 cells after 72 hrs by MTT assay; format: functional, cell-based
[6] = Ratio of drug uptake in C57BL/6 mouse lung at 40 mg/kg, po administered via gavage co-administered with paclitaxel at 10 mg/kg, ip by LC-MS/MS analysis to drug uptake in C57BL/6 mouse lung at 40 mg/kg, po administered via gavage by LC-MS/MS analysis; format: ADME, organism-based; details: in vivo
[7] = Drug metabolism in C57BL/6 mouse liver assessed as hydroxylated metabolite formation at 40 mg/kg, po administered via gavage by LC-MS/MS analysis; format: ADME, organism-based; details: in vivo
[8] = Drug uptake in C57BL/6 mouse kidney at 40 mg/kg, po administered via gavage co-administered with paclitaxel at 10 mg/kg, ip by LC-MS/MS analysis; format: ADME, organism-based; details: in vivo
[9] = AUC (0 to 24 hrs) in C57BL/6 mouse liver at 40 mg/kg, po administered via gavage by LC-MS/MS analysis; format: ADME, organism-based; parameters: dose 40 mg/kg, time < 24 hr, route oral; details: in vivo
A549 [10] = assay: Induction of apoptosis in human A549 cells assessed as necrotic cells at 4 uM after 24 hrs by Annexin V/propidium iodide staining-based flow cytometric analysis (reference value: 1.1%); format: functional
[11] = Drug uptake in C57BL/6 mouse plasma at 40 mg/kg, po administered via gavage co-administered with paclitaxel at 10 mg/kg, ip by LC-MS/MS analysis; format: ADME, organism-based; details: in vivo
[12] = Drug uptake in C57BL/6 mouse lung at 40 mg/kg, po administered via gavage co-administered with paclitaxel at 10 mg/kg, ip by LC-MS/MS analysis; format: ADME, organism-based; details: in vivo
[13] = system: Lewis lung carcinoma cell line; assay: Antitumor activity against mouse LL/2 cells implanted in C57BL/6 mouse assessed as tumor growth inhibition at 20 mg/kg, po qd administered for 21 consecutive days co-administered with paclitaxel at 10 mg/kg, ip qd administered for 5 days relative to control; format: functional
[14] = Ratio of AUC (0 to 24 hrs) in lung to plasma of C57BL/6 mouse at 40 mg/kg, po administered via gavage by LC-MS/MS analysis; format: ADME, organism-based; details: read-out: Ratio AUC
A549 [15] = assay: Induction of apoptosis in human A549 cells assessed as early apoptotic cells at 4 uM after 24 hrs in presence of paclitaxel by Annexin V/propidium iodide staining-based flow cytometric analysis (reference value: 1.2%); format: functional
[16] = Ratio of compound AUC (0 to 24 hrs) to ACY-1215 AUC (0 to 24 hrs) in C57BL/6 mouse kidney at 40 mg/kg, po administered via gavage by LC-MS/MS analysis; format: ADME, organism-based; details: in vivo
[17] = system: Lewis lung carcinoma cell line; assay: Potentiation of paclitaxel-induced cytotoxicity in mouse LL/2 cells assessed as combination index up to 10 uM after 72 hrs by Chou-Talalay method; format: functional
[18] = Ratio of compound AUC (0 to 24 hrs) to ACY-1215 AUC (0 to 24 hrs) in C57BL/6 mouse lung at 40 mg/kg, po administered via gavage by LC-MS/MS analysis; format: ADME, organism-based; details: in vivo
[19] = Ratio of drug uptake in C57BL/6 mouse liver at 40 mg/kg, po administered via gavage co-administered with paclitaxel at 10 mg/kg, ip by LC-MS/MS analysis to drug uptake in C57BL/6 mouse liver at 40 mg/kg, po administered via gavage by LC-MS/MS analysis; format: ADME, organism-based; details: in vivo
[20] = system: Lewis lung carcinoma cell line; assay: Antitumor activity against mouse LL/2 cells implanted in C57BL/6 mouse assessed as tumor growth inhibition at 40 to 80 mg/kg, po qd administered for 21 consecutive days relative to control; format: functional
A549 [21] = assay: Cytotoxicity against human A549 cells after 72 hrs by MTT assay; format: functional, cell-based; details: A549, 72 h
Procedure, shortened: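 Human A549 lung cancer cells exposed to serial dilutions of inhibitor at 37 °C for 72 h. Cytotoxicity expressed as IC50.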

[22] = Ratio of compound AUC (0 to 24 hrs) to ACY-1215 AUC (0 to 24 hrs) in C57BL/6 mouse plasma at 40 mg/kg, po administered via gavage by LC-MS/MS analysis; format: ADME, organism-based; details: in vivo
A549 [23] = assay: Induction of apoptosis in human A549 cells assessed as late apoptotic cells at 4 uM after 24 hrs by Annexin V/propidium iodide staining-based flow cytometric analysis (reference value: 1.6%); format: functional
[24] = system: Lewis lung carcinoma cell line; assay: Induction of apoptosis in mouse LL/2 cells assessed as early apoptotic cells at 4 uM after 24 hrs in presence of paclitaxel by Annexin V/propidium iodide staining-based flow cytometric analysis (reference value: 1.8%); format: functional
A549 [25] = assay: Induction of apoptosis in human A549 cells assessed as necrotic cells at 4 uM after 24 hrs in presence of paclitaxel by Annexin V/propidium iodide staining-based flow cytometric analysis (reference value: 1.1%); format: functional
[26] = Drug uptake in C57BL/6 mouse plasma at 40 mg/kg, po administered via gavage by LC-MS/MS analysis; format: ADME, organism-based; details: in vivo
[27] = Drug metabolism in C57BL/6 mouse kidney assessed as hydrolysis metabolite formation at 40 mg/kg, po administered via gavage by LC-MS/MS analysis; format: ADME, organism-based; details: in vivo
[28] = system: Lewis lung carcinoma cell line; assay: Induction of apoptosis in mouse LL/2 cells assessed as late apoptotic cells at 4 uM after 24 hrs by Annexin V/propidium iodide staining-based flow cytometric analysis (reference value: 8.7%); format: functional
Histone deacetylase 8 = biological target: T1, Histone deacetylase 8 (Homo sapiens, UniProt Q9BY41); assay: Inhibition of human full-length recombinant HDAC8 expressed in baculovirus infected Sf9 insect cells using fluorogenic peptide RHKAcKAc as substrate after 2 hrs
T1 sequence (Q9BY41 whole entry): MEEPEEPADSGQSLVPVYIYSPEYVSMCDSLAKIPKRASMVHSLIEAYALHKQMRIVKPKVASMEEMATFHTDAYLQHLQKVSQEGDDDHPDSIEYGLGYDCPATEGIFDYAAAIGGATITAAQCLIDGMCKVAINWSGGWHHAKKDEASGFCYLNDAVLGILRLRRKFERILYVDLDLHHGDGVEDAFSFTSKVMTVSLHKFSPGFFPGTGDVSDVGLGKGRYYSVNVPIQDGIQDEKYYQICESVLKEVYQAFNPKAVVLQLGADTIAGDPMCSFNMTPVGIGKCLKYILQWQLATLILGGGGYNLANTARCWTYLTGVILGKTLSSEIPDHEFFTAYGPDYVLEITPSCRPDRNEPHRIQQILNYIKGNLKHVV

O=C(NO)c1ccc(Cn2c(=O)n(CCc3ccccc3)c(=O)c3ccccc32)cc1
Activity [1]: 2.3%
Ratio AUC [2]: 4.4
Activity [3]: 64.8%
Activity (A549 [4]): 1.3%
IC50 [5]: 7.87 µM
Ratio [6]: 1.6
Drug metabolism [7]: Metabolite_Notdetected
Drug uptake [8]: 392 ng/g
AUC [9]: 6395 ng·h/g
Activity (A549 [10]): 0.7%
Cp [11]: 160 ng/mL
Drug uptake [12]: 331 ng/g
TGI [13]: 67.5%
Kp [14]: 18.8
Activity (A549 [15]): 5.4%
Ratio AUC [16]: 0.8
CI [17]: <1
Ratio AUC [18]: 2.1
Ratio [19]: 0.9
TGI [20]: 63.4%
IC50 (A549 [21]): 7.87 µM
Ratio AUC [22]: 0.2
Activity (A549 [23]): 0.7%
Activity [24]: 8.8%
Activity (A549 [25]): 0.5%
Cp [26]: 13 ng/mL
Drug metabolism [27]: Metabolite_Detected
Activity [28]: 10.4%
IC50 (Histone deacetylase 8): 0.309 µM
